The target of experiment [1] is D(2) dopamine receptor (Rattus norvegicus) (UniProt P61169). Description: Inhibitory activity against Dopamine receptor D2 of rat limbic tissue at 1 uM. Format: tissue-based. The conditions noted are these: Limbic system.
Experiment [2] deals with Serotonin 2 (5-HT2) receptor (Rattus norvegicus, UniProt P30994+P08909+P14842). Description: Inhibitory activity against rat cortical 5-hydroxytryptamine 2 receptor. Format: protein assay. The essentials: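 Cortical membranes from male Sprague–Dawley rats, incubated 15 min at 37 °C in 50 mM Tris pH 7.6 with 1.0 nM [3H]ketanserin and a range of drug concentrations. Nonspecific binding defined with 100 μM methysergide. Run by filtration and counting.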

Experiment [3] addresses T1, 5-hydroxytryptamine receptor 1A (Rattus norvegicus, UniProt P19327).
T1 sequence (P19327 whole entry): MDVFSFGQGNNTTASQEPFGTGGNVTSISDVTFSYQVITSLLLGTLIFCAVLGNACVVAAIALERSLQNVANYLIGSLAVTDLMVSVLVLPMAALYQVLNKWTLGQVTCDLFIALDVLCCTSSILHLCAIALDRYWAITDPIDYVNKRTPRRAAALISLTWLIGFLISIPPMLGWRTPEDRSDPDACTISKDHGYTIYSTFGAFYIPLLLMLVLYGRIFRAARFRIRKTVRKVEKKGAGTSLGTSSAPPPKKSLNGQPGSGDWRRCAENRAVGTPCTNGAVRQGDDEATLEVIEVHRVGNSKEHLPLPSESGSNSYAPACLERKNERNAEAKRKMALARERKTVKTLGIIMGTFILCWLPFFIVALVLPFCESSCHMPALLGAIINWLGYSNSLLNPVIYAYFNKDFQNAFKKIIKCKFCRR
The experiment is described as follows: Antagonist activity against rat hippocampal tissue 5-hydroxytryptamine 1A receptor. Format: functional, tissue-based, Hippocampus.

Experiment [4] addresses T2, 5-hydroxytryptamine receptor 1A (Rattus norvegicus) (UniProt P19327).
T2 sequence (whole entry): T1 sequence (P19327 whole entry)
Description: Inhibitory activity against 5-hydroxytryptamine 1A receptor of rat hippocampal tissue at 1 uM. Format: tissue-based. The conditions noted are these: Hippocampus.

Another experiment concerns the target D(2) dopamine receptor (Rattus norvegicus, UniProt P61169). Description: Inhibitory activity against rat limbic tissue Dopamine receptor D2. Format: tissue-based, Limbic system. The method in brief:
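Rat limbic membranes, handled as in the 5-HT2 assay: 15 min at 37 °C, 50 mM Tris pH 7.6, drug concentration range. 30 nM ketanserin in all tubes to block 5-HT2 sites. Nonspecific binding defined with 10 μM sulpiride. Filtration and counting.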

Chain of D(2) dopamine receptor (P61169 whole entry): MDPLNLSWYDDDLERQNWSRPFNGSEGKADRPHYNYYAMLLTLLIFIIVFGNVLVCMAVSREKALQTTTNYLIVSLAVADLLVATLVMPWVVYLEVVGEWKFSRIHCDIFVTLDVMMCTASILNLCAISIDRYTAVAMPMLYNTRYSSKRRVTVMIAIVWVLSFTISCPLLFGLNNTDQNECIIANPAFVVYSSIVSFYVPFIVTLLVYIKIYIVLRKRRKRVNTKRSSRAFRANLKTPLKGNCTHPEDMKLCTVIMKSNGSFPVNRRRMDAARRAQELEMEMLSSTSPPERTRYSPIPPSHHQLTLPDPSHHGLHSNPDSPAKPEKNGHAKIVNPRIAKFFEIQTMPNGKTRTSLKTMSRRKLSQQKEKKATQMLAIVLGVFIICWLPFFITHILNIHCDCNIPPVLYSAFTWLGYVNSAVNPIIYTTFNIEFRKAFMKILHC
Chain of D(2) dopamine receptor (Rattus norvegicus) (P61169 whole entry): as above

As for `Cl.Cl.O=C(NCCN1CCN(c2cccc(Cl)c2)CC1)C12CC3CC(CC1C3)C2`, in experiment [1], the inhibition (commonly the drop in the measured response relative to a control, in per cent) came out at 94%. Besides, the Ki – broadly, the dissociation constant of the complex between target and ligand, obtained from inhibition or displacement – in experiment [2] stood at 2.3 nM; in experiment [3], 0.7 nM.
In the case of `C[C@@]12C[C@@H]3C[C@@H](CC(CC(=O)OCCN4CCN(c5ncccn5)CC4)(C3)C1)C2`, the inhibition in experiment [4] is 72%; in experiment [1], 39%.
For `C[C@@H](CN1CCN(c2ncccn2)CC1)NC(=O)C12C[C@H]3C[C@@H](C1)C[C@@H](C2)C3`, the inhibition in experiment [4] is 21%; in experiment [1], 1%.
`Cl.Cl.O=C(NCCN1CCN(c2ncccn2)CC1)C12CC3CC(CC1C3)C2` returned an inhibition in experiment [1] of 67%. Moreover, the results for the Ki in experiment [2] and in experiment [3] were 262 nM and 2.4 nM, respectively.
Turning to `O=C(OCCCN1CCN(c2cccc(Cl)c2)CC1)C12C[C@H]3C[C@@H](C1)C[C@@H](C2)C3`, the inhibition in experiment [4] amounted to 80%; in experiment [1], 67%.
With `O=C(NC12C[C@H]3C[C@@H](C1)C[C@@H](C2)C3)N1CCN(c2cccc(Cl)c2)CC1`, in experiment [4], the inhibition worked out at 0%.
For the molecule `O=C(OCCN1CCN(C(c2ccc(F)cc2)c2ccc(F)cc2)CC1)C12C[C@H]3C[C@@H](C1)C[C@@H](C2)C3`, the inhibition in experiment [4] came out at 4%.
In experiment [3], `CC(C)(CN1CCN(c2ncccn2)CC1)NC(=O)C12C[C@H]3C[C@@H](C1)C[C@@H](C2)C3` yielded a Ki of 127 nM.
In turn, `COc1ccccc1N1CCN(CCOC(=O)NC23C[C@H]4C[C@@H](C2)C[C@@H](C3)C4)CC1` returned an inhibition in experiment [1] of 95%. In experiment [3], this molecule had a Ki of 40 nM.
For the molecule `O=C(NCCN1CCN(c2ccc(Cl)cc2)CC1)C12C[C@H]3C[C@@H](C1)C[C@@H](C2)C3`, in experiment [3], the affinity, expressed as Ki, was 96 nM.
As for `Cl.Cl.O=C(NCCCN1CCN(c2cccc(Cl)c2)CC1)C12CC3CC(CC1C3)C2`, the inhibition in experiment [1] amounted to 31%. Further, the figures for the inhibition constant (Ki) in experiment [2] and in experiment [3] were 4.3 nM and 10 nM, respectively.
In experiment [1], `COc1ccccc1N1CCN(CCCOC(=O)C23CC4C[C@@H](C[C@H]2C4)C3)CC1` came in with an inhibition of 100%. In experiment [3], this molecule yielded an inhibitory constant (Ki) of 26 nM.
`CC(C)(CN1CCN(Cc2ccccc2)CC1)NC(=O)C12C[C@H]3C[C@@H](C1)C[C@@H](C2)C3`: the inhibition in experiment [4] was determined as 0%.
The molecule `Cl.Cl.Cl.O=C(CCN1CCN(c2ncccn2)CC1)NC12C[C@H]3C[C@@H](C1)C[C@@H](C2)C3` gave an inhibition in experiment [1] of 14%. The Ki amounted to 47 nM in experiment [2] and 131 nM in experiment [3].
`O=C(OCCN1CCN(c2ncccn2)CC1)C12CC3CC(CC1C3)C2` yielded an inhibition in experiment [1] of 47%.
For the molecule `O=C(NC12C[C@H]3C[C@@H](C1)C[C@@H](C2)C3)OCCN1CCN(c2cccc(Cl)c2)CC1`, in experiment [1], the inhibition was found to be 36%. For the same molecule, affinity in experiment [3] was put at a Ki of 76 nM.
For the molecule `C[C@@]12C[C@@H]3C[C@@H](CC(CC(=O)NCCN4CCN(c5cccc(Cl)c5)CC4)(C3)C1)C2`, the inhibition in experiment [1] was found to be 40%. Also, the Ki in experiment [3] was found to be 38 nM.
`O=C(NCCN1CCN(c2cccc(Cl)c2)CC1)NC12C[C@H]3C[C@@H](C1)C[C@@H](C2)C3` registered an inhibition in experiment [1] of 56%. The Ki in experiment [2] was 89 nM; in experiment [3], 61 nM.
`Cl.Cl.O=C(NCCCN1CCN(c2ncccn2)CC1)C12C[C@H]3C[C@@H](C1)C[C@@H](C2)C3` registered an inhibition in experiment [1] of 6%. For the same molecule, the Ki in experiment [2] is 21 nM; in experiment [3], 89 nM.
For `C[C@@]12C[C@@H]3C[C@@H](CC(CC(=O)OCCN4CCN(c5cccc(C(F)(F)F)c5)CC4)(C3)C1)C2`, the inhibition in experiment [4] was 35%; in experiment [1], 29%.
Taken in the same sequence, the figures for `O=C(NCCN1CCN(c2cccc(C(F)(F)F)c2)CC1)C12CC3CC(CC1C3)C2` were 83% and 73%.
Regarding `C[C@@]12C[C@@H]3C[C@@H](CC(CC(=O)NCCCN4CCN(c5ncccn5)CC4)(C3)C1)C2`, the inhibition in experiment [4] is 68%; in experiment [1] it was 20%.
With `Cl.Cl.O=C(NCCCN1CCN(c2cccc(Cl)c2)CC1)NC12C[C@H]3C[C@@H](C1)C[C@@H](C2)C3`, the inhibition in experiment [1] is 38%. Also, the inhibition constant (Ki) came to 277 nM in experiment [2] and 45 nM in experiment [3].
For the molecule `O=C(N[C@H](Cc1ccccc1)CN1CCN(c2ncccn2)CC1)C12C[C@H]3C[C@@H](C1)C[C@@H](C2)C3`, the inhibition constant Ki in experiment [2] came out at 395 nM; at D(2) dopamine receptor, 20 nM; in experiment [3], 0.43 nM.
For the molecule `Cl.Cl.O=C(NCCCN1CCN(c2ncccn2)CC1)NC12C[C@H]3C[C@@H](C1)C[C@@H](C2)C3`, the Ki in experiment [2] was 1600 nM; at D(2) dopamine receptor, > 10000 nM; in experiment [3] it was 7 nM.
On to `Cl.Cl.O=C(NCCN1CCN(c2cccc(Cl)c2)CC1)C12C[C@H]3C[C@@H](C1)C[C@@H](C2)C3`, for which the Ki in experiment [2] worked out at 16.4 nM; at D(2) dopamine receptor, 129 nM; in experiment [3], 0.89 nM.
`COc1ccccc1N1CCN(CCCOC(=O)CC23C[C@H]4C[C@@H](C2)C[C@](C)(C4)C3)CC1` came in with an inhibition in experiment [1] of 95%. The molecule also had an inhibitory constant (Ki) in experiment [3] of 17 nM.
Turning to `O=C(NCCN1CCN(Cc2ccccc2)CC1)C12C[C@H]3C[C@@H](C1)C[C@@H](C2)C3`, the inhibition in experiment [1] worked out at 8%. Further, the Ki in experiment [3] was 46 nM.
`C[C@@]12C[C@@H]3C[C@@H](CC(CC(=O)NCCCN4CCN(c5cccc(Cl)c5)CC4)(C3)C1)C2` had an inhibition in experiment [4] of 81%.
Still for that read-out and setting: as for `CC(C)N(CCN1CCN(c2ncccn2)CC1)C(=O)C12C[C@H]3C[C@@H](C1)C[C@@H](C2)C3`, the figure is 36%.
As to `COc1ccccc1N1CCN(C[C@@H](C)NC(=O)C23C[C@H]4C[C@@H](C2)C[C@@H](C3)C4)CC1`, the values for the Ki (at D(2) dopamine receptor; in experiment [3]) were 21.5 nM and 0.22 nM, respectively.
Consider `O=C(NCCN1CCN(C(c2ccc(Cl)cc2)c2ccc(Cl)cc2)CC1)NC12C[C@H]3C[C@@H](C1)C[C@@H](C2)C3`, for which the inhibition in experiment [4] was 9%.
Molecule `C[C@H](CN1CCN(Cc2ccccc2)CC1)NC(=O)C12C[C@H]3C[C@@H](C1)C[C@@H](C2)C3` showed an inhibition in experiment [1] of 14%. In experiment [3], this molecule had a Ki of 37 nM.
Molecule `O=C(NCCCN1CCN(c2cccc(Cl)c2)CC1)C12C[C@H]3C[C@@H](C1)C[C@@H](C2)C3` returned an inhibition in experiment [1] of 32%. The same molecule displayed a Ki in experiment [3] of 19 nM.
`CN(CCN1CCN(c2ncccn2)CC1)C(=O)C12C[C@H]3C[C@@H](C1)C[C@@H](C2)C3`: affinity in experiment [3] was put at a Ki of 60 nM.
As for `O=C(OCCCN1CCN(c2cccc(C(F)(F)F)c2)CC1)C12C[C@H]3C[C@@H](C1)C[C@@H](C2)C3`, the figures for the inhibition in experiment [4] and in experiment [1] were 75% and 54%, respectively.
Turning to `COc1ccccc1N1CCN(CCOC(=O)CC23C[C@H]4C[C@@H](C2)C[C@](C)(C4)C3)CC1`, the inhibition is 86% in experiment [4] and 97% in experiment [1].
Consider `O=C(OCCCN1CCN(c2ncccn2)CC1)C12C[C@H]3C[C@@H](C1)C[C@@H](C2)C3`, for which the inhibition was 72% in experiment [4] and 33% in experiment [1].
The molecule `O=C(NC12C[C@H]3C[C@@H](C1)C[C@@H](C2)C3)N1CCN(c2ncccn2)CC1` returned an inhibition in experiment [4] of 3%.
`O=C(NCCN1CCN(c2ncccn2)CC1)NC12C[C@H]3C[C@@H](C1)C[C@@H](C2)C3` returned an inhibition in experiment [1] of 72%. Besides, the results for the Ki in experiment [2] and in experiment [3] were 71 nM and 77 nM, respectively.
The molecule `C[C@@]12C[C@@H]3C[C@@H](CC(CC(=O)OCCCN4CCN(c5cccc(Cl)c5)CC4)(C3)C1)C2` yielded an inhibition in experiment [4] of 58%.
In the case of `O=C(N[C@H](COCc1ccccc1)CN1CCN(Cc2ccccc2)CC1)C12C[C@H]3C[C@@H](C1)C[C@@H](C2)C3`, the results for the inhibitory constant (Ki) (on D(2) dopamine receptor; in experiment [3]) were 76 nM and 62 nM, respectively.
Take `Cl.Cl.O=C(NCCCN1CCN(c2ncccn2)CC1)C12CC3CC(CC1C3)C2`: the inhibition in experiment [1] was found to be 27%. For the same molecule, the inhibition constant (Ki) in experiment [2] is listed as 286 nM.
For `O=C(OCCCN1CCN(Cc2ccccc2)CC1)C12C[C@H]3C[C@@H](C1)C[C@@H](C2)C3`, the inhibition in experiment [4] was determined as 63%.
With `C[C@@]12C[C@@H]3C[C@@H](CC(CC(=O)OCCN4CCN(c5cccc(Cl)c5)CC4)(C3)C1)C2`, the results for the inhibition in experiment [4] and in experiment [1] were 34% and 19%, respectively.
Molecule `COc1ccccc1N1CCN(CCOC(=O)C23CC4C[C@@H](C[C@H]2C4)C3)CC1` displayed an inhibition in experiment [1] of 100%. In experiment [3], this molecule had a Ki of 4.8 nM.
Molecule `C[C@@]12C[C@@H]3C[C@@H](CC(CC(=O)OCCCN4CCN(c5cccc(C(F)(F)F)c5)CC4)(C3)C1)C2` gave an inhibition in experiment [4] of 56%.
In experiment [3], `C[C@@]12C[C@@H]3C[C@@H](CC(CC(=O)NCCN4CCN(c5ncccn5)CC4)(C3)C1)C2` had a Ki of 30 nM.
As to `O=C(N1CCN(c2ncccn2)CC1)C12C[C@H]3C[C@@H](C1)C[C@@H](C2)C3`, the inhibition in experiment [4] was found to be 9%.

Source of the values: ChEMBL document CHEMBL1132497, “Synthesis and SAR of adatanserin: novel adamantyl aryl- and heteroarylpiperazines with dual serotonin 5-HT(1A) and 5-HT(2) activity as potential anxiolytic and antidepressant agents” (J Med Chem, 1999).
